Results on three compounds are retold here after ChEMBL document CHEMBL3352181, “Novel phenyl and pyridyl substituted derivatives of isoindolines: Synthesis, antitumor activity and DNA binding features” (Eur J Med Chem, 2014).

pIC50: −log10 of the molar value. Calls of active or inactive are those of the source. No cut-off for these calls is given here. Where only a bound is given, the exact number is not on record here.

The subject of data set [1] is Calf thymus DNA. Description: Binding affinity to calf thymus DNA assessed as change in melting temperature at drug/ base pair ratio of 0.25 by spectrophotometry. Type of data set: nucleic-acid assay. To be noted: Bos taurus. A digest of the protocol: (§1)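 CT-DNA absorbance followed at 260 nm from 20 to 100 °C, rising 1 °C per min, in BPE buffer, with or without compound at drug/base-pair ratio 0.25 or 0.5. Tm taken as midpoint of the hyperchromic transition from first-derivative plots. ΔTm is Tm with compound minus Tm of DNA alone.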

Data set [2] concerns Calf thymus DNA. Description: Binding affinity to calf thymus DNA assessed as change in melting temperature at drug/ base pair ratio of 0.5 by spectrophotometry. To be noted: Bos taurus. It is filed as nucleic-acid assay. In short, it runs like this:
as §1

Data set [3] deals with Calf thymus DNA. Kind of data set: Binding affinity to calf thymus DNA at 50 uM circular dichroism spectroscopy. It is filed as nucleic-acid assay. To be noted: Bos taurus. In short, it runs like this:
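CD spectra recorded from 480 to 230 nm, 10 mm path, 20 °C, in BPE buffer. CT-DNA (50 µM) incubated with compound rising from 1 to 60 µM or to 80 µM. Compound without DNA served as the control for intrinsic CD.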
A general note: CD spectra are sensitive to the conformation of chiral molecules.

Data set [4] has as its target T1, DNA topoisomerase 1 (Homo sapiens) (UniProt P11387).
T1 sequence (whole entry): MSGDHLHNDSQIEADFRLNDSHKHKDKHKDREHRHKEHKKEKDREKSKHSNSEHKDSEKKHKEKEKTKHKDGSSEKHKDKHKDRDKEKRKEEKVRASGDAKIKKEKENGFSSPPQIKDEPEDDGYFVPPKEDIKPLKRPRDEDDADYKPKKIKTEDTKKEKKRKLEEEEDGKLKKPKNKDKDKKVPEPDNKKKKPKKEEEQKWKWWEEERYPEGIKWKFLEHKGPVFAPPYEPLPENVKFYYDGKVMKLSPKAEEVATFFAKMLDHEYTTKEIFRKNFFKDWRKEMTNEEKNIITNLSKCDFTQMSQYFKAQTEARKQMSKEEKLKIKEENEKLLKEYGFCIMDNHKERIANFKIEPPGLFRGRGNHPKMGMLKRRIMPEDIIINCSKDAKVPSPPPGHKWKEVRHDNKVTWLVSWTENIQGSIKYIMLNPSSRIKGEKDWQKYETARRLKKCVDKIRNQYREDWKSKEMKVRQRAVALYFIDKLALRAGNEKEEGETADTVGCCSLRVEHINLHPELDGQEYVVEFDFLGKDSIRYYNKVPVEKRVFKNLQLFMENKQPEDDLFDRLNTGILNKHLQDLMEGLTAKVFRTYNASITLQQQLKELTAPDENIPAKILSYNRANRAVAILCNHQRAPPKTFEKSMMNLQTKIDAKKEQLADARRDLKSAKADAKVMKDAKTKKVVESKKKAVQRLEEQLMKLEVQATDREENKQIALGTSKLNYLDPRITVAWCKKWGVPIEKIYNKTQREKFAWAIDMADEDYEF
Kind of data set: Inhibition of human topoisomerase 1 assessed as topoisomerase poison activity by measuring generation of open circular DNA using supercoiled pUC19 DNA at 5 to 50 uM by agarose gel electrophoresis. A digest of the protocol:
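Supercoiled pUC19 plasmid was incubated with human topoisomerase I and graded compound concentrations. Reactions were stopped with SDS and proteinase K. DNA forms were resolved on 1% agarose in TBE (2 h, 120 V), post-stained with ethidium bromide and photographed under UV. Poisoning was read as appearance of nicked DNA, with camptothecin as the positive control.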

The nature of data set [5]: Binding affinity to pBluescript 265 bp DNA fragment (unknown origin) at 1 to 25 uM incubated for 15 mins by DNase-1 foot printing assay. A digest of the protocol: (§2)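 265 bp EcoRI/PvuII fragment of pBluescript, 3'-end labelled with α[32P]-dATP, incubated with compound (up to 50 µM) for 15 min at 37 °C, then mildly digested with DNase I. Run on 8% denaturing polyacrylamide/8 M urea gels and imaged by phosphor screen. Base positions assigned against a DMS/piperidine G-track.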

In data set [6] the test system is Nucleic Acid. Description: Induction of DNA intercalation in supercoiled pUC19 DNA in presence of human topoisomerase 1 assessed as effect on topoisomerase 1-mediated DNA relaxation at 5 to 50 uM by agarose gel electrophoresis. To be noted: Escherichia coli. Type of data set: nucleic-acid assay. In short, it runs like this:
(§3)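 Supercoiled pUC19 incubated with human topoisomerase I and graded compound concentrations. Stopped with SDS/proteinase K. DNA forms resolved on 1% agarose in TBE, 2 h at 120 V, stained post-run with ethidium bromide and viewed under UV. Camptothecin was the topo I poison control.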

Another data set has as its system MCF7. Kind of data set: Antiproliferative activity against human MCF7 cells assessed as inhibition of cell proliferation after 72 hrs by MTT assay. To be noted: for pIC50: Homo sapiens, MCF7, 72 h. Type of data set: functional, cell-based. In short, it runs like this: (§4)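 Cells grown as monolayers in DMEM with 10% FBS, 2 mM L-glutamine, penicillin/streptomycin, 37 °C, 5% CO2. Seeded at 5000/well on day 0. Compounds added after 24 h as five serial dilutions (0,01 to 100 µM), DMSO ≤0.1%, then 72 h. MTT read-out converted to percentage growth. IC50 by linear regression; quadruplicates in three experiments.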

A short description of data set [7]: (§5) Antiproliferative activity against human SW620 cells assessed as inhibition of cell proliferation after 72 hrs by MTT assay. The conditions noted are these: Homo sapiens, SW-620, 72 h. It is filed as functional, cell-based, SW-620. A digest of the protocol: as §4
Another data set deals with SW-620. The description is as §5. Type of data set: functional, cell-based. In short, it runs like this: as §4
The test system of another data set is HepG2. Description: Antiproliferative activity against human HepG2 cells assessed as inhibition of cell proliferation after 72 hrs by MTT assay. Type of data set: functional, cell-based. The conditions noted are these: for pIC50: HepG2, 72 h. A digest of the protocol:
as §4
For orientation: Formazan colour is commonly taken as a measure of viable cells.

The subject of another data set is BJ. Kind of data set: Antiproliferative activity against human BJ cells assessed as inhibition of cell proliferation after 72 hrs by MTT assay. Type of data set: cell-based. The conditions noted are these: 72 h; for pIC50: Homo sapiens, BJ; for inhibition (INH): human, bj. In short, it runs like this: as §4
The subject of the next data set is HeLa. Description: Antiproliferative activity against human HeLa cells assessed as inhibition of cell proliferation after 72 hrs by MTT assay. Type of data set: functional, cell-based. The conditions noted are these: for pIC50: Homo sapiens, HeLa, 72 h. In short, it runs like this: as §4
Data set [8] relates to Nucleic Acid. Kind of data set: Induction of DNA intercalation in supercoiled pUC19 DNA in presence of human topoisomerase 1 assessed as effect on topoisomerase 1-mediated DNA relaxation at 50 uM by agarose gel electrophoresis. It is filed as nucleic-acid assay. To be noted: Escherichia coli. In short, it runs like this:
as §3

A short description of data set [9]: Binding affinity to pBluescript 265 bp DNA fragment (unknown origin) assessed binding to AT-rich AATT sequence at 1 to 25 uM incubated for 15 mins by DNase-1 foot printing assay. In short, it runs like this: as §2
Data set [10] is described as follows: Binding affinity to pBluescript 265 bp DNA fragment (unknown origin) assessed binding to AT-rich ATTA sequence at 1 to 25 uM incubated for 15 mins by DNase-1 foot printing assay. In short, it runs like this:
as §2

Data set [11] can be described thus: Binding affinity to pBluescript 265 bp DNA fragment (unknown origin) assessed binding to ACAA sequence at 1 to 25 uM incubated for 15 mins by DNase-1 foot printing assay. In short, it runs like this: as §2
Data set [12] is described as follows: Binding affinity to pBluescript 265 bp DNA fragment (unknown origin) assessed binding to TTGT) sequence at 1 to 25 uM incubated for 15 mins by DNase-1 foot printing assay. A digest of the protocol: as §2
A short description of data set [13]: Antiproliferative activity against human WI38 cells assessed as inhibition of cell proliferation after 72 hrs by MTT assay. Type of data set: cell-based, WI-38. In short, it runs like this:
as §4

As to `Cl.c1ccc2c(c1)CN(c1ccc(C3=NCCN3)cc1)/C2=N/c1ccc(C2=NCCN2)cc1`, the ΔTm – broadly, the change in melting temperature against a reference sample – in the data set with Calf thymus DNA [1] amounted to 16 °C; in the data set on Calf thymus DNA [2], 19.6 °C. For the same compound, the result with Calf thymus DNA [3] and in the data set on Nucleic Acid [6] was Active. In [4], the inhibition result was “inactive”. Further, in data set [5], the result was inactive. For the same compound, the inhibition result with MCF7, with SW-620, with HepG2 and in the data set on HeLa was “Dose-dependent effect” in each case. For the same compound, the pIC50 (usually the IC50 on a negative log10 scale, so that one unit is a factor of ten) in the data set on MCF7 is 4.70; in data set [7] it was less than 4.00; in the data set with HepG2 it was 4.08; in the data set with BJ, 5.06; in the data set on HeLa it was 4.11. Moreover, in the data set on BJ, the “inhibition (INH)” value is reported as “Dose-dependent effect”.

As for `CC(C)NC(=N)c1ccc(/N=C2\c3ccccc3CN2c2ccc(C(=N)NC(C)C)cc2)cc1.Cl`, the ΔTm in the data set on Calf thymus DNA [1] stood at 6.3 °C; in the data set on Calf thymus DNA [2] it was 11.3 °C. Also, the outcome (in the data set with Calf thymus DNA [3]; in [9]; in [10]; in data set [11]; in data set [12]) was Active. Besides, the result in the data set with Nucleic Acid [8] was inactive. The inhibition entry in [4] was “inactive”. The negative logarithm of the IC50 (pIC50) in data set [13] (Homo sapiens, WI-38, 72 h) is 4.27; with MCF7 it was 4.27; in [7], less than 4.00; in the data set with HepG2, 4.21; with HeLa, less than 4.00. Also, the “inhibition (INH)” value in data set [13] (human, wi-38, 72 h) was “Dose-dependent effect”. Besides, the inhibition result in the data set with MCF7, in the data set on SW-620, in the data set with HepG2 and in the data set with HeLa was “Dose-dependent effect” each time.

For the compound `Cc1ccnc(/N=C2\c3ccccc3CN2c2cc(C)ccn2)c1`, the thermal shift (ΔTm) in the data set on Calf thymus DNA [2] came to 0 °C. Also, the result with Nucleic Acid [8] was Active. Also, the inhibition entry in data set [4] is “inactive”. Also, the inhibition result with MCF7, in the data set on SW-620, in the data set on HepG2 and in the data set on HeLa was “Dose-dependent effect” throughout. Besides, the pIC50 with MCF7 was 6.15; in data set [7] it was less than 4.00; in the data set with HepG2, 4.36; with BJ, 4.10; with HeLa, 4.01. The “inhibition (INH)” value with BJ was “Dose-dependent effect”.
